Activity calls are given as the source filed them. The rule behind the calls is not given here.
Experiments:
RAW264.7 [1] = test: Reduction in TNF-alpha production in LPS-stimulated mouse RAW264.7 cells at 20 and 40 uM pre-treated for 6 hrs prior to LPS-challenge measured after 24 hrs; assay type: functional, cell-based
Summary of the method: (§1)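 RAW264.7 macrophages pretreated 6 h with compound, then given LPS (500 ng/mL) for 24 h. TNF-α, IL-1β and IL-6 protein measured by commercial kit (R&D Systems). mRNA levels measured by real-time PCR. Mean ± SD of three experiments; one-way ANOVA with Newman−Keuls test.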

[2] = molecular target: T1, Nuclear factor erythroid 2-related factor 2 (Mus musculus) (UniProt Q60795); test: Activation of Nrf2 in LPS-stimulated mouse RAW264.7 cells assessed as induction of HO-1 protein expression at 5 to 40 uM pre-treated for 6 hrs prior to LPS-challenge measured after 12 hrs by western blot analysis; assay type: cell-based
T1 sequence (whole entry): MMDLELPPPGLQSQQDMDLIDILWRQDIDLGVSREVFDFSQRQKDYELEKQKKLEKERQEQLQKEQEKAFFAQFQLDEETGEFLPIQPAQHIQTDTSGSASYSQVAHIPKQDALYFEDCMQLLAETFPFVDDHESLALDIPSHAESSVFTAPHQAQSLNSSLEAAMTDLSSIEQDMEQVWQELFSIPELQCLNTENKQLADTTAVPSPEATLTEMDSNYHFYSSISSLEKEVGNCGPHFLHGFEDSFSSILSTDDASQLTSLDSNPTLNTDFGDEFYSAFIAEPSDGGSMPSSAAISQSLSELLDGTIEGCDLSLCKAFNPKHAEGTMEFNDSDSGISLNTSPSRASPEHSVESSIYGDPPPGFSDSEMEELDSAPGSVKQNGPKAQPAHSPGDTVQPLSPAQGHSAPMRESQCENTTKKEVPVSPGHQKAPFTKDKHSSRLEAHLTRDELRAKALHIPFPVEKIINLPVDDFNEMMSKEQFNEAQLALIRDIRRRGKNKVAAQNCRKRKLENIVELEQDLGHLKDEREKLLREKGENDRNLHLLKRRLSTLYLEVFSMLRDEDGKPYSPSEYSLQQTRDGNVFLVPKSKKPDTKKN
Summary of the method: (§2)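 RAW264.7 macrophages incubated 12 h with compound (5−40 μM). HO-1 mRNA measured, and HO-1 protein by Western blot. Mean ± SD of three experiments; representative blots from three independent experiments.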

RAW264.7 [3] = test: Antiinflammatory activity in LPS-stimulated mouse RAW264.7 cells assessed as reduction in IL6 production at 20 and 40 uM pre-treated for 6 hrs prior to LPS-challenge measured after 24 hrs in presence of HO-1 competitive inhibitor SnPP; assay type: functional, cell-based
Summary of the method: (§3)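 RAW264.7 cells pretreated 6 h with compound (40 μM), with or without SnPP (50 μM), then stimulated 24 h with LPS (500 ng/mL). Nitrite in conditioned medium measured. PGE2, TNF-α, IL-1β and IL-6 measured by commercial kit (R&D Systems). iNOS and COX-2 read by Western blot. Mean ± SD of three experiments; one-way ANOVA with Newman−Keuls test.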

[4] = molecular target: T1, Nuclear factor erythroid 2-related factor 2 (Mus musculus); test: Activation of Nrf2 in LPS-stimulated mouse RAW264.7 cells assessed as induction of HO-1 mRNA expression at 5 to 40 uM pre-treated for 6 hrs prior to LPS-challenge measured after 12 hrs; assay type: cell-based; summary of the method: as §2
RAW264.7 [5] = test: Antiinflammatory activity in LPS-stimulated mouse RAW264.7 cells assessed as reduction in nitrite production at 5 to 40 uM pre-treated for 6 hrs prior to LPS-challenge measured after 24 hrs in presence of HO-1 competitive inhibitor SnPP by Griess reaction
RAW264.7 [6] = test: Reduction in IL6 production in LPS-stimulated mouse RAW264.7 cells at 20 and 40 uM pre-treated for 6 hrs prior to LPS-challenge measured after 24 hrs; assay type: functional, cell-based; summary of the method: as §1
RAW264.7 [7] = test: Reduction in TNF-alpha mRNA expression in LPS-stimulated mouse RAW264.7 cells at 20 and 40 uM pre-treated for 6 hrs prior to LPS-challenge measured after 24 hrs by real-time PCR analysis; assay type: functional, cell-based; summary of the method: as §1
[8] = molecular target: T1, Nuclear factor erythroid 2-related factor 2 (Mus musculus); test: Increase in nuclear Nrf2 translocation in LPS-stimulated mouse RAW264.7 cells assessed as nuclear Nrf2 level at 20 and 40 uM measured up to 120 mins by Western blot analysis; assay type: cell-based
Summary of the method: (§4)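 Cells exposed to compound at 40 μM for 0–120 min in 20 min steps. Nuclei separated from cytosol with PER-Mammalian Protein Extraction buffer plus protease inhibitor cocktail and 1 mM PMSF. Nuclear and cytoplasmic Nrf2 read by Western blot. Representative blots from three independent experiments.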

RAW264.7 [9] = test: Reduction in IL6 mRNA expression in LPS-stimulated mouse RAW264.7 cells at 20 and 40 uM pre-treated for 6 hrs prior to LPS-challenge measured after 24 hrs by real-time PCR analysis; assay type: functional, cell-based; summary of the method: as §1
[10] = molecular target: Transcription factor p65 (Mus musculus) (UniProt Q04207); test: Inhibition of LPS-stimulated DNA binding activity of NF-kappaB p65 in mouse RAW264.7 cells assessed as at 20 and 40 uM pre-treated for 6 hrs prior to LPS-challenge measured after 30 mins by ELISA method; assay type: cell-based
Summary of the method: (§5)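 Cells pretreated 6 h with compound, then stimulated 30 min with LPS (500 ng/mL). Nuclear fractions probed by Western blot for p50 and p65. NF-κB DNA binding in nuclear extracts measured by TransAM ELISA kit. Mean ± SD of three experiments.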

RAW264.7 [11] = test: Reduction in iNOS expression in LPS-stimulated mouse RAW264.7 cells at 5 to 40 uM pre-treated for 6 hrs prior to LPS-challenge measured after 24 hrs by western blot analysis; assay type: functional, cell-based
Summary of the method: (§6)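 RAW264.7 macrophages pretreated 6 h with compound, then stimulated 24 h with LPS (500 ng/mL). Nitrite in conditioned medium measured. PGE2 measured by commercial kit. iNOS and COX-2 read by Western blot in RIPA lysates (25 mM Tris-HCl pH 7.6, 150 mM NaCl, 1% NP-40, 1% deoxycholate, 0.1% SDS). Mean ± SD of three experiments.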

[12] = molecular target: T1, Nuclear factor erythroid 2-related factor 2 (Mus musculus); test: Increase in nuclear Nrf2 translocation in LPS-stimulated mouse RAW264.7 cells assessed as cytosolic Nrf2 level at 20 and 40 uM measured up to 120 mins by Western blot analysis; assay type: cell-based; summary of the method: as §4
RAW264.7 [13] = test: Antiinflammatory activity in LPS-stimulated mouse RAW264.7 cells assessed as reduction in PGE2 production at 5 to 40 uM pre-treated for 6 hrs prior to LPS-challenge measured after 24 hrs; assay type: functional, cell-based; summary of the method: as §6
RAW264.7 [14] = test: Antiinflammatory activity in LPS-stimulated mouse RAW264.7 cells assessed as reduction in PGE2 production at 5 to 40 uM pre-treated for 6 hrs prior to LPS-challenge measured after 24 hrs in presence of HO-1 competitive inhibitor SnPP
RAW264.7 [15] = test: Reduction in IL-1beta production in LPS-stimulated mouse RAW264.7 cells at 20 and 40 uM pre-treated for 6 hrs prior to LPS-challenge measured after 24 hrs; assay type: functional, cell-based; summary of the method: as §1
RAW264.7 [16] = test: Antiinflammatory activity in LPS-stimulated mouse RAW264.7 cells assessed as reduction in nitrite production at 5 to 40 uM pre-treated for 6 hrs prior to LPS-challenge measured after 24 hrs by Griess reaction; assay type: functional, cell-based; summary of the method: as §6
RAW264.7 [17] = test: Antiinflammatory activity in LPS-stimulated mouse RAW264.7 cells assessed as reduction in TNF-alpha production at 20 and 40 uM pre-treated for 6 hrs prior to LPS-challenge measured after 24 hrs iin presence of HO-1 competitive inhibitor SnPP; assay type: functional, cell-based; summary of the method: as §3
RAW264.7 [18] = test: Reduction in COX2 expression in LPS-stimulated mouse RAW264.7 cells at 5 to 40 uM pre-treated for 6 hrs prior to LPS-challenge measured after 24 hrs by western blot analysis in presence of HO-1 competitive inhibitor SnPP by western blot analysis; assay type: functional, cell-based; summary of the method: as §3
RAW264.7 [19] = test: Reduction in iNOS expression in LPS-stimulated mouse RAW264.7 cells at 5 to 40 uM pre-treated for 6 hrs prior to LPS-challenge measured after 24 hrs by western blot analysis in presence of HO-1 competitive inhibitor SnPP by western blot analysis; assay type: functional, cell-based; summary of the method: as §3
[20] = molecular target: Transcription factor p65 (Mus musculus) (UniProt Q04207); test: Inhibition of LPS-stimulated NF-kappaB p65 nuclear translocation in mouse RAW264.7 cells at 20 and 40 uM pre-treated for 6 hrs prior to LPS-challenge measured after 30 mins by western blot analysis; assay type: cell-based; summary of the method: as §5
RAW264.7 [21] = test: Reduction in IL-1beta mRNA expression in LPS-stimulated mouse RAW264.7 cells at 20 and 40 uM pre-treated for 6 hrs prior to LPS-challenge measured after 24 hrs by real-time PCR analysis; assay type: functional, cell-based; summary of the method: as §1
RAW264.7 [22] = test: Inhibition of LPS-stimulated NF-kappaB p50 nuclear translocation in mouse RAW264.7 cells at 20 and 40 uM pre-treated for 6 hrs prior to LPS-challenge measured after 30 mins by western blot analysis; assay type: cell-based; summary of the method: as §5
RAW264.7 [23] = test: Reduction in COX2 expression in LPS-stimulated mouse RAW264.7 cells at 5 to 40 uM pre-treated for 6 hrs prior to LPS-challenge measured after 24 hrs by western blot analysis; assay type: functional, cell-based; summary of the method: as §6
RAW264.7 [24] = test: Antiinflammatory activity in LPS-stimulated mouse RAW264.7 cells assessed as reduction in IL-1beta production at 20 and 40 uM pre-treated for 6 hrs prior to LPS-challenge measured after 24 hrs in presence of competitive inhibitor of HO-1 SnPP; assay type: functional, cell-based; summary of the method: as §3

Sequence of Transcription factor p65 (Mus musculus) (Q04207 whole entry): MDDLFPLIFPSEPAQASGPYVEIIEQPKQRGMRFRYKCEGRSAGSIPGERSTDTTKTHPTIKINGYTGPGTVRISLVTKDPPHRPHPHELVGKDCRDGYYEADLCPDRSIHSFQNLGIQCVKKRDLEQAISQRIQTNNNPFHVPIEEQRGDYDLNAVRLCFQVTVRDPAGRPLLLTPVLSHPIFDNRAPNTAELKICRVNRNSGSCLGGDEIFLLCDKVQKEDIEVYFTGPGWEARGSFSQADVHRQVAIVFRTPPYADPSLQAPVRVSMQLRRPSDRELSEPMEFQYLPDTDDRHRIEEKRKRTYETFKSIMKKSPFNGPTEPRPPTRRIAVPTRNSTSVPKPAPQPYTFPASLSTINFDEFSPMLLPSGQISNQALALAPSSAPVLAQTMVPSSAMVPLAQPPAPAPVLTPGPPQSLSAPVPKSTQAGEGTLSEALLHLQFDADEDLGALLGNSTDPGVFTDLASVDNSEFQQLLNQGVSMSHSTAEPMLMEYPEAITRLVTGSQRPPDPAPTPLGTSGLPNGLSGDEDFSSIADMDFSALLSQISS

- Activity [2]: Active
- Activity [4]: Active
- Activity [8]: Active
- inhibition [10]: Active
- Activity [12]: Active
- inhibition [20]: Active
Compound: Cc1nc(Cc2ccc(N(C)C=O)cc2)c(C)nc1Cc1ccc(N(C)C=O)cc1
- Activity (RAW264.7 [1]): Dose-dependent effect
- Activity (RAW264.7 [3]): inactive
- Activity (RAW264.7 [5]): inactive
- Activity (RAW264.7 [6]): Dose-dependent effect
- Activity (RAW264.7 [7]): Dose-dependent effect
- Activity (RAW264.7 [9]): Dose-dependent effect
- Activity (RAW264.7 [11]): Dose-dependent effect
- Activity (RAW264.7 [13]): Dose-dependent effect
- Activity (RAW264.7 [14]): inactive
- Activity (RAW264.7 [15]): Dose-dependent effect
- Activity (RAW264.7 [16]): Dose-dependent effect
- Activity (RAW264.7 [17]): inactive
- Activity (RAW264.7 [18]): inactive
- Activity (RAW264.7 [19]): inactive
- Activity (RAW264.7 [21]): Dose-dependent effect
- inhibition (RAW264.7 [22]): Active
- Activity (RAW264.7 [23]): Dose-dependent effect
- Activity (RAW264.7 [24]): inactive

Source: ChEMBL document CHEMBL4477190, “Marine-Derived Secondary Metabolite, Griseusrazin A, Suppresses Inflammation through Heme Oxygenase-1 Induction in Activated RAW264.7 Macrophages” (J Nat Prod, 2016)
